Screening data: PubChem, Broad Institute
The list is not random: actives were taken first. Their share in the collection is about 3.1%.
Ecoli rRNA inh – inhibitors of bacterial rRNA selective over humanized ribosomes; E. coli WT GFP vs humanized-ribosome RFP mutants, fluorescence, 24 h; active compounds read low; DMSO median 0, no signal -100; GFP signal change (wild-type ribosome), % (concentration not given with the values); hit rate 1.6% among 350,000; AID 720706;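 active means significant combined selectivity score with lowered wild-type GFP, culture density cut under 30%, mutant RFP and density less affected; inactive means any of these conditions unmet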
F508del corr – CFTR F508del correction in bronchial cells; CFBE cells, YFP halide quenching; stimulated with forskolin plus potentiator P3; % fluorescence drop versus neutral controls; activity (quench increase), % at 7.58 µM; hit rate 0.36% among 350,000;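 active means mean added fluorescence quench of at least 8% versus neutral control, with both replicates also reaching 8%; inconclusive means only one of the mean or replicate conditions met; inactive means mean below 8% and not both replicates reaching 8%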;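 further: cells transiently co-express mutant CFTR-F508del with the halide-sensitive YFP; corrector assay measuring rescue of mutant channel to the surface after 24 h compound exposure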
Cneo AK release – Cryptococcus neoformans lysis via adenylate kinase release; C. neoformans lysis, adenylate kinase release luminescence, 4 h; normalised: neutral wells 0, clomiphene wells 100; lysis activity, % at 15 µM; hit rate 0.2% among 360,000;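 active means mean lysis activity across replicates of at least 80%, whatever share of replicates individually reach that level; inactive means mean lysis activity below 80%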
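Material – log-phase Cryptococcus neoformans yeast cells · Input – 5 × 10^6 yeast cells/mL · Medium – fresh YPD growth medium · Doses – single compound concentration per well · Timing – static 4 h at 37 °C with compound, 1 h detection · Detection – adenylate kinase release luminescence · Read-out – signal increase indicating cell lysis · Control set – Clomiphene as positive lysis control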
miR122 inh – inhibitors of miR-122 in Huh7 cells. activation (reporter increase), % at 12.5 µM. Huh7 miR-122 Renilla luciferase sensor, 48 h; neutral wells = 0, positive control = 100. hit rate 0.3% among 340,000;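 active means mean replicate activation score at least 90 and every replicate individually at or above 90; inconclusive means only one of the two criteria met; inactive means neither criterion met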;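 further: higher luciferase means less miR-122 activity so hits act as miR-122 inhibitors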
GSIS activator – primary screen for activators of insulin secretion dependent on glucose, INS-1E cells, GLuc reporter luminescence; INS-1E GLuc reporter insulin secretion, 2-3 h; activation, % at 16.6 µM; hit rate 0.61% among 370,000;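 active means lowest replicate activation of at least 40%, so every replicate reaches that level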;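 further: 0% = median of neutral control wells and 100% = median of IBMX positive control wells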
HIV Env fusion – inhibitors of HIV Env-mediated cell fusion; HeLa-JRFL Env/CEM21 cell fusion, luciferase; inhibition, % at 12.3 µM; hit rate 1.1% among 360,000;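 active means mean replicate inhibition score of at least 50 and every replicate individually at or above 50; inconclusive means only one of the two criteria met; inactive means mean below 50 and not all replicates reaching 50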;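 further: 0% = plate neutral controls and 100% = maraviroc near 300 nM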
miR-27b qPCR – miR-27b effect in Huh7 as miR-122 inhibitor selectivity check | Huh7 miR-27b levels, qRT-PCR, 48 h | relative miR-27b level (unnormalised ratio), ratio at 35 µM | shares compounds with miR122 inh | 35 tested, under 10 active;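 active means compounds lowering miR-27b whose fitted half-maximal dose is at most twice their top tested dose; inconclusive means flat curve with moderate drop, or poor fit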
Numbers without * were called inactive; ? = inconclusive; . = no result shown; [ ] = remark or other dose.

SMILES | Ecoli rRNA inh | F508del corr | Cneo AK release | miR122 inh | GSIS activator | HIV Env fusion | others
COc1ccc(S(=O)(=O)NCCN2CCOCC2)c2ccccc12 | . | . | -2 | ? | . | . | miR-27b qPCR=1
CN(C)C(=O)c1ccc(-c2ccccc2[C@@H]2[C@@H](CO)N(C(=O)C3CCCCC3)[C@H]2C#N)cc1 | -1 | 1 | . | . | -5 | .
CCC(=O)N(C)C[C@@H]1Oc2cc(-c3ccccc3C)ccc2S(=O)(=O)N([C@H](C)CO)C[C@H]1C | -2 | 3 | 0 | -4[16.7 µM] | 31 | 21[16.7 µM]
Cc1ccc(OCc2nc(C#N)c(N3CCCCC3)o2)cc1 | -32* | 2 | . | . | -13 | 13
COc1ccccc1CNCC(=O)Nc1cc(S(=O)(=O)N2CCCCCC2)ccc1Cl | -31* | 2 | . | . | -42 | -3
CCc1ccc(-c2nc(C(N)=O)c3[nH]c(=O)n(-c4ccccc4OC)c3n2)cc1 | 3 | 8.9* | 1 | -2 | . | -65
CCN(CC)c1ccc2c(cc1=O)[C@@H](NC)CCc1cc(OC)c(OC)c(OC)c1-2 | -2 | 9.5* | 1 | . | -7 | -253
CCC(=O)N1[C@@H]2Cn3c(cccc3=O)[C@H]1[C@@H](C(=O)NCc1ccccc1)[C@@H]2CO | 2 | 2 | 99* | 21[16.7 µM] | 6 | .
Cc1sc2nc(CSCC(=O)Nc3c(F)cccc3F)[nH]c(=O)c2c1C | 12 | 0 | 3 | 4 | 13 | .
COc1cc2oc3ccccc3c2cc1N(CC(=O)N(C)C)S(=O)(=O)c1ccc(C)cc1 | . | . | -4 | -5 | . | .
Cc1ccc(C(C)C)cc1S(=O)(=O)Nc1cccnc1 | 2 | 0 | 2 | 380* | 7 | -2 | miR-27b qPCR=0.78
CC(C)NC(=O)NCC[C@H]1CC[C@H](NC(=O)CN(C)C)[C@@H](CO)O1 | 3 | 1 | -2 | 13[16.7 µM] | 5 | 2[16.7 µM]
O=C(Nc1ccc2c(c1)[C@@H]1C[C@@H](CC(=O)N3CCOCC3)O[C@H](CO)[C@@H]1O2)NC1CCCC1 | 2 | 3 | -6 | -2[16.7 µM] | 1 | .
O=C(O)CC/C(=N\Nc1ccc(Cl)cc1)c1cccs1 | -28* | 0 | -1 | 16 | -1 | 9
C=C1CCN([C@H](C(=O)OCc2cccc(C)c2)C(C)C)S(=O)(=O)c2ccccc21 | 1 | -2 | -7 | -3 | -10 | 76*
COC(=O)c1cc(S(=O)(=O)Nc2cc(OC)cc(OC)c2)cn1C | 1 | -6 | 2 | 153* | 13 | 2 | miR-27b qPCR=0.97
COc1ccccc1/C=C/C(=O)N1CCOCC1 | . | . | 0 | -5 | . | 16
O=C(CN1C(=O)NC2(CCc3ccccc32)C1=O)c1ccc(F)c(F)c1 (centres undefined) | 4 | 2 | -1 | -2 | 1 | 20
C[C@H]1CN([C@@H](C)CO)C(=O)c2cc(-c3ccccc3)cnc2O[C@@H]1CN(C)C(=O)Cc1cccnc1 | -4 | 2 | 2 | -1[16.7 µM] | 6 | 1[16.7 µM]
Cc1ccc(OC(C)C(=O)Nc2ccc(C)c(S(=O)(=O)Nc3ccc(C)cc3C)c2)cc1 (centres undefined) | . | . | . | 196* | -16 | 13
COCCNc1nnc(Cc2ccc(Cl)cc2)c(=O)[nH]1 | 7 | 0 | 4 | . | -3 | -18
Cc1ccccc1-n1ncc2c(SCC(=O)NC3CCCC3)ncnc21 | 12 | -1 | 0 | -3 | -1 | 11
CN1C(=O)c2cc(NS(C)(=O)=O)ccc2OC[C@H]2O[C@H](CC(=O)N3CCOCC3)CC[C@@H]21 | -3 | . | 1 | . | 7 | ?
O=C(COC(=O)CCC(=O)c1ccc(Cl)cc1)NCc1ccc(F)cc1 | -2 | 1 | 5 | -3 | . | -13
O=C(CN1CCOCC1)N1CC[C@H]2[C@H](CO)Nc3ccc(Br)cc3[C@H]21 | 0 | 0 | -18 | -7[16.7 µM] | 4 | .
SMILES | Ecoli rRNA inh | F508del corr | Cneo AK release | miR122 inh | GSIS activator | HIV Env fusion | others
COc1ccc(S(=O)(=O)Nc2ccc(OC(F)F)cc2)c2cccnc12 | . | . | . | . | . | . | miR-27b qPCR=0.93
COc1cccc(C(=O)OC2CCCN(C)C2)c1 (centres undefined) | . | . | -2 | -7 | 13 | .
O=C(NCC[C@H]1CC[C@H](NS(=O)(=O)c2ccc(F)cc2)[C@@H](CO)O1)Nc1ccc(F)cc1 | -6 | 0 | -4 | . | -4 | 4[16.7 µM]
CC(C)CN(C(=O)C(c1ccccc1)c1ccccc1)c1c(N)n(CC(C)C)c(=O)[nH]c1=O | 22 | 1 | 1 | -6 | -3 | 79*
COc1ccc(C(C)(C)C)cc1S(=O)(=O)NCC1CCCO1 (centres undefined) | 6 | 3 | 0 | 170* | -7 | 4 | miR-27b qPCR=0.81
S=C(Nc1ccc(Cl)cc1Cl)NC1CCCCC1 | . | . | 4 | 133* | . | . | miR-27b qPCR=1.1
CO[C@H]1CN(C)C(=O)c2ccc(NC(=O)Cc3ccccc3)cc2OC[C@H](C)N(C(=O)c2ccccc2F)C[C@H]1C | 4 | -2 | -2 | . | -20 | -12[16.7 µM]
CC=Cc1ccc2n(c1=O)C[C@H]1[C@H](CO)[C@@H](C(=O)N[C@@H](C)c3ccccc3)[C@@H]2N1CC (mixture of isomers) | -1 | . | -3 | . | -1 | -7[16.7 µM]
CCOC(=O)c1sc(NC(=O)CSC(=S)N2CCN(C)CC2)nc1C | -25* | -3 | 2 | . | . | 30
Cc1ccc(C(=O)N/C(=C\c2cn(S(=O)(=O)N(C)C)c3ccccc23)C(=O)NCCCn2ccnc2)cc1 | -6 | -1 | 2 | 35 | -20 | 0
Cc1noc(C)c1NC(=O)N[C@H]1CC[C@@H](CC(=O)N2CCN(C)CC2)O[C@@H]1CO | 0 | -2 | -2 | . | -1 | .
CN1C(=O)c2cc(NC(=O)c3ccc(C#N)cc3)ccc2OC[C@H]2O[C@@H](CC(=O)NC3Cc4ccccc4C3)CC[C@@H]21 | -7 | 0 | -1 | -17[16.7 µM] | -10 | -19[16.7 µM]
O=C(Nc1ccc2ccccc2c1)c1ccc(Cl)cc1Cl | -1 | 2 | 0 | . | 7 | -358 | miR-27b qPCR=1.5
COc1ccc(N2CCN(C(=O)CSc3nnnn3-c3ccc4c(c3)OCCO4)CC2)cc1 | -21* | 5 | . | . | 12 | .
COC(=O)N/N=C/c1cn(Cc2ccc(Cl)cc2Cl)c2ccccc12 | -28* | -4 | -3 | -1 | . | .
CCN(CC)C(=O)CN(c1cc2c(cc1OC)oc1ccccc12)S(=O)(=O)c1ccccc1 | . | . | -3 | 100* | . | . | miR-27b qPCR=0.36
COc1ccccc1NC(=O)N[C@H]1C=C[C@H](CC(=O)N[C@H](C)c2ccccc2)O[C@@H]1CO | -1 | 1 | -2 | . | 11 | 14[16.7 µM]
Cc1cccc(NC(=S)NNC(=O)c2cccc([N+](=O)[O-])c2)c1 | -11 | 5 | -5 | -9 | 2 | -16
O=S(=O)(c1ccc2c(c1)CCCN2)N1CCC[C@@H]2CCCC[C@H]21 | . | . | . | . | . | . | miR-27b qPCR=1.5
CC(/C=N/NC(=O)CCn1nnc2ccccc21)=C\c1ccccc1 | -29 | -1 | . | . | -7 | -22
N#Cc1nc(-c2ccccc2F)oc1NCc1cccc2c1OCO2 | -29* | 3 | 1 | -2 | 22 | .
